Test results as given in ChEMBL document CHEMBL4308843, “Identification of ABX-1431, a Selective Inhibitor of Monoacylglycerol Lipase and Clinical Candidate for Treatment of Neurological Disorders” (J Med Chem, 2018).
pIC50: −log10 of the molar value. The source made the active and inactive calls. No cut-off for these calls is given here.

Tests used:
[1] = Intrinsic clearance in human liver microsomes; format: ADME, Microsome; settings: read-out: CLH
[2] = biological target: T1, Monoacylglycerol lipase ABHD6 (Homo sapiens, UniProt Q9BV23); assay: Inhibition of ABHD6 derived from human PC3 cell lysates preincubated for 30 mins followed by JW912 addition after 30 mins by gel-based ABPP assay; format: subcellular, Lysate
T1 sequence (Q9BV23 whole entry): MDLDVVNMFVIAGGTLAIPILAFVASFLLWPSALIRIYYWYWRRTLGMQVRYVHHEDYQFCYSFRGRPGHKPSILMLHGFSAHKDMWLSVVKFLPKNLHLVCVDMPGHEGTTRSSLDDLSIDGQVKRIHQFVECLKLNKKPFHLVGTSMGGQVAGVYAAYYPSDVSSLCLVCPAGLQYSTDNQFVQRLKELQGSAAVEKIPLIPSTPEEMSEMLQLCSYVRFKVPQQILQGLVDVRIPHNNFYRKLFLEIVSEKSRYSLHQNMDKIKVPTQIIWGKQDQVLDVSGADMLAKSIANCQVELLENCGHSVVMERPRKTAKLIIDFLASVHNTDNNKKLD

[3] = biological target: T2, Platelet-activating factor acetylhydrolase (Homo sapiens, UniProt Q13093); assay: Inhibition of PLA2G7 derived from human PC3 cell lysates preincubated for 30 mins followed by JW912 addition after 30 mins by gel-based ABPP assay; format: subcellular, Lysate
T2 sequence (Q13093 whole entry): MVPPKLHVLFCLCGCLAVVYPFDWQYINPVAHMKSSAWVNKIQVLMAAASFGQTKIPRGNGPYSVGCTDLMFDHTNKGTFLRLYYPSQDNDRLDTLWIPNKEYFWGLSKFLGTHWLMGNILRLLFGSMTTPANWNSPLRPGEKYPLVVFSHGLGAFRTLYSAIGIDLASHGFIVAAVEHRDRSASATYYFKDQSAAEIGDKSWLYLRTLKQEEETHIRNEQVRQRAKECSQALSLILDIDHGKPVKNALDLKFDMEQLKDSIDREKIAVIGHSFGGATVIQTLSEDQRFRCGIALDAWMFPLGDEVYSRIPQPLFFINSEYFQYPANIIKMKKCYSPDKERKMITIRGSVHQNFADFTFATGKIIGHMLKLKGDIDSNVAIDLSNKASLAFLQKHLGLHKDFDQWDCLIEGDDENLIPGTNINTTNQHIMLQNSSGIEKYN

Mus musculus = assay: In-vivo inhibition of MGLL in ICR mouse brain assessed as target engagement at 5 mg/kg, po measured 4 hrs post dose by gel-based ABPP assay relative to control; format: functional; design: scale not given: the % may be the effect or the level left
Summary of the method: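 Mice received a single 5 mg/kg oral gavage dose. Whole brains were collected 4 h post-dose and target engagement was read by gel-based ABPP with FP-Rh probe.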

Monoglyceride lipase = biological target: T3, Monoglyceride lipase (Mus musculus, UniProt O35678); assay: Inhibition of MGLL derived from mouse brain homogenates preincubated for 30 mins followed by JW912 addition after 30 mins by gel-based ABPP assay; format: tissue-based
T3 sequence (O35678 whole entry): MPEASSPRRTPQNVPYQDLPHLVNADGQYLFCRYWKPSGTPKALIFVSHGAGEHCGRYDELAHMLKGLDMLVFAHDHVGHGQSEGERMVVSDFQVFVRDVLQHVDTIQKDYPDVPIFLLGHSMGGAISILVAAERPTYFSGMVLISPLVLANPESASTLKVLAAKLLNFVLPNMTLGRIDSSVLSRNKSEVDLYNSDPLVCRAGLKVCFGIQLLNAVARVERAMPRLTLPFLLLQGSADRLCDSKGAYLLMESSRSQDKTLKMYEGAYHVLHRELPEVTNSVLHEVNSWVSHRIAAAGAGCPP

pIC50 [3]	pIC50 (Monoglyceride lipase)	SMILES	Activity (Mus musculus)	further results
		O=C(OC(C(F)(F)F)C(F)(F)F)N1CCN(Cc2ccc(Cl)cc2N2CCCC2)CC1		microsomal CLint [1]: 34 µL/min/mg
< 5.00		O=C(OC(C(F)(F)F)C(F)(F)F)N1CCN(Cc2cc(Cl)ccc2N2CCOCC2)CC1		pIC50 [2]: < 5.00
< 5.00		Cc1cc(Cl)ccc1C(c1ccc(Cl)cc1C)N1CCN(C(=O)OC(C(F)(F)F)C(F)(F)F)CC1		pIC50 [2]: < 5.00
		O=C(OC(C(F)(F)F)C(F)(F)F)N1CCN(Cc2ccc(Cl)cc2N2CCOCC2)CC1		microsomal CLint [1]: 45 µL/min/mg
		O=C(OC(C(F)(F)F)C(F)(F)F)N1CCN(Cc2ccc(C(F)(F)F)cc2N2CCOCC2)CC1	100%	microsomal CLint [1]: 24 µL/min/mg
< 6.00		O=C(OC(C(F)(F)F)C(F)(F)F)N1CCN(C(c2ccc(Cl)cc2)c2ccc(Cl)cc2)CC1		
		O=C(OC(C(F)(F)F)C(F)(F)F)N1CCN(Cc2cccc(Cl)c2N2CCOCC2)CC1		microsomal CLint [1]: 76 µL/min/mg
< 5.00	6.92	O=C(OC(C(F)(F)F)C(F)(F)F)N1CCN(Cc2ccc(Cl)cc2N2CCCCC2)CC1		
	7.18	O=C(OC(C(F)(F)F)C(F)(F)F)N1CCN(Cc2ccc(Cl)cc2N2CC[C@H]3CCCN3C2)CC1	50%	
	8.10	O=C(OC(C(F)(F)F)C(F)(F)F)N1CCN(Cc2ccc(C(F)(F)F)cc2N2CC[C@@H](O)C2)CC1	100%	
< 6.00	7.62	O=C(OC(C(F)(F)F)C(F)(F)F)N1CCN(Cc2ccc(C(F)(F)F)cc2N2CCC3(CCOCC3)C2)CC1	75%	
< 5.00		O=C(OC(C(F)(F)F)C(F)(F)F)N1CCN(Cc2c(Cl)cccc2N2CCOCC2)CC1		
	7.77	O=C(OC(C(F)(F)F)C(F)(F)F)N1CCN(Cc2ccc(C(F)(F)F)cc2N2CC3COCC3C2)CC1 (centres undefined)	25%	
		O=C(OC(C(F)(F)F)C(F)(F)F)N1CCN(Cc2ccc(Cl)cc2N2CCN(CCF)CC2)CC1	75%	
		O=C(OC(C(F)(F)F)C(F)(F)F)N1CCN(Cc2ccc(Cl)cc2N2CC3CCC(C2)O3)CC1	100%	
	7.82	O=C(OC(C(F)(F)F)C(F)(F)F)N1CCN(Cc2ccc(C(F)(F)F)cc2N2CC[C@H](O)C2)CC1	75%	
	6.80	C#Cc1ccc(CN2CCN(C(=O)OC(C(F)(F)F)C(F)(F)F)CC2)c(N2CCCC2)c1		
< 6.00		O=C(OC(C(F)(F)F)C(F)(F)F)N1CCN(Cc2ccc(C(F)(F)F)cc2N2C[C@H]3CC[C@@H](C2)O3)CC1	100%	
	6.62	CN1CC2CN(c3cc(C(F)(F)F)ccc3CN3CCN(C(=O)OC(C(F)(F)F)C(F)(F)F)CC3)CC2C1 (centres undefined)	inactive	
	6.89	O=C(OC(C(F)(F)F)C(F)(F)F)N1CCN(Cc2ccc(C(F)(F)F)cc2N2CCCCC2)CC1		

SMILES	pIC50 [3]	pIC50 (Monoglyceride lipase)	Activity (Mus musculus)	further results
O=C(OC(C(F)(F)F)C(F)(F)F)N1CCN(Cc2ccc(C(F)(F)F)cc2N2[C@@H]3CC[C@H]2COC3)CC1	< 6.00		100%	
